Calls of active or inactive are those of the source.
Assays:
Liver carboxylesterase 1 = molecular target: T1, Liver carboxylesterase 1 (Homo sapiens, UniProt P23141); assay: Inhibition of human liver CE1-mediated O-nitrophenyl acetate hydrolysis by spectrophotometry
T1 sequence (P23141 whole entry): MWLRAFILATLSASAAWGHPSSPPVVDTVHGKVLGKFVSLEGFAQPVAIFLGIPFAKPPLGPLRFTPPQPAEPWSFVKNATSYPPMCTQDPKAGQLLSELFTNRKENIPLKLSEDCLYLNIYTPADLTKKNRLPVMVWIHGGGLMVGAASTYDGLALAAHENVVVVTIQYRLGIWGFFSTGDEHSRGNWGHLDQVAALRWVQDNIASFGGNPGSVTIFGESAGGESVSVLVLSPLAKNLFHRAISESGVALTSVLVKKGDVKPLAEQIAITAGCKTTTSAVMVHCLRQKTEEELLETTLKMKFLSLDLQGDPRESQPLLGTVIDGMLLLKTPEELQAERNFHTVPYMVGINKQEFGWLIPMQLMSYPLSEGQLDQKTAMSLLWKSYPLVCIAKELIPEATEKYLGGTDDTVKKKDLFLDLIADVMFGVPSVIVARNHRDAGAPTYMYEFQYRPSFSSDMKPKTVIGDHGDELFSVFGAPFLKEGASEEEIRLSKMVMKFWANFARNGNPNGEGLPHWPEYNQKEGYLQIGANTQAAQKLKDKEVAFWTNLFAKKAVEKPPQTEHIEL
Procedure, shortened: (§1)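 Enzyme activity read spectrophotometrically as release of o-nitrophenol from o-nitrophenyl acetate across increasing inhibitor concentrations. Inhibitors were freshly dissolved in DMSO, typically as 10mM stocks. Fractional inhibition was plotted against inhibitor concentration and fitted to a partial-inhibition equation including Ks, α and β. Inhibition mode was chosen by Akaike's information criteria, and Ki was taken from the best-fit model.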

[1] = molecular target: Acetylcholinesterase (Homo sapiens) (UniProt P22303); assay: Inhibition of human AchE using acetylthiocholine as substrate by spectrophotometric multiwell plate assay
Acetylcholinesterase (Homo sapiens), sequence (P22303 whole entry): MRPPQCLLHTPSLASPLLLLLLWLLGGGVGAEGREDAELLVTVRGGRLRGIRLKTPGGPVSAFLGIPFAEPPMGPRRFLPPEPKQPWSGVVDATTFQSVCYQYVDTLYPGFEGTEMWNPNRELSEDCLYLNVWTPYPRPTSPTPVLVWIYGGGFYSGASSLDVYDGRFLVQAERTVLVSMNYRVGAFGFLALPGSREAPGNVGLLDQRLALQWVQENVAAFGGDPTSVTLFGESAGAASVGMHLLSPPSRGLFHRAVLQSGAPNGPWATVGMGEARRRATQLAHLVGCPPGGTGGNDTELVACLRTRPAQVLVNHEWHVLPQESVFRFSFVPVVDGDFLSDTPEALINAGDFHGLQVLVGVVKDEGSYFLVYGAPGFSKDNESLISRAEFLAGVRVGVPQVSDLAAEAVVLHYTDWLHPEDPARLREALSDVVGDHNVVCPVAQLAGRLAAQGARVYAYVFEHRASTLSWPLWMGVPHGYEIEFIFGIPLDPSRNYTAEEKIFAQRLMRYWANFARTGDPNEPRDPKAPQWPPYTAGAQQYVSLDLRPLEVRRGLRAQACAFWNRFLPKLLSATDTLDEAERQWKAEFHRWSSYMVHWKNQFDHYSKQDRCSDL

[2] = Inhibition of human intestinal CE-mediated O-nitrophenyl acetate hydrolysis by spectrophotometry; procedure, shortened: as §1
[3] = molecular target: Cholinesterase (Homo sapiens) (UniProt P06276); assay: Inhibition of human BchE using butyrylthiocholine as substrate by spectrophotometric multiwell plate assay
Cholinesterase (Homo sapiens), sequence (P06276 whole entry): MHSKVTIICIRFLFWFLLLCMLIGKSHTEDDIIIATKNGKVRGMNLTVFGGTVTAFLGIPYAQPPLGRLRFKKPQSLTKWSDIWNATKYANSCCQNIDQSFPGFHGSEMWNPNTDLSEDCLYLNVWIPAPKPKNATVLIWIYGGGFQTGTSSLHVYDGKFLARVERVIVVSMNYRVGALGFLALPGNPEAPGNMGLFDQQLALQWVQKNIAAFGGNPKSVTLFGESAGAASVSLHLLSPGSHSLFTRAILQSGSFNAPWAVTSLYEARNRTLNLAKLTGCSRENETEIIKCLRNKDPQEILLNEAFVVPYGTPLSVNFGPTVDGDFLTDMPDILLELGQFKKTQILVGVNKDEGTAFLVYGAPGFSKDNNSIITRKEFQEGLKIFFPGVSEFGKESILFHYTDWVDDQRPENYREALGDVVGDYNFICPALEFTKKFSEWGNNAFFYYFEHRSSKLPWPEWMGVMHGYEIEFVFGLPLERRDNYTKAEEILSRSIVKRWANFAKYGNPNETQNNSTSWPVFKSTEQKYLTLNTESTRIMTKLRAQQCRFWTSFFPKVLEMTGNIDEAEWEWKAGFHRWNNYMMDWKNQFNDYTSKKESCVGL

[4] = Inhibition of human intestinal CE-mediated irinotecan hydrolysis
Procedure, shortened: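 Human intestinal CE (25 U per reaction; 1 U converts 1 nmole o-nitrophenyl acetate/min) with 20µM CPT-11 in 50mM Hepes pH7.4, inhibitor 1nM to 100µM. Incubated 37°C for 5 min, stopped with cold acidified methanol, centrifuged. SN-38 measured by reverse phase HPLC. Fractional inhibition fitted to partial inhibition equation, model chosen by Akaike's criteria, Ki from best fit.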

Row | SMILES | Ki (Liver carboxylesterase 1) [nM] | Activity [1] | Ki [2] [nM] | Activity [3] | Ki [4] [nM]
1 | Cc1c(C)c(NS(=O)(=O)c2ccc(Cl)c(Cl)c2)c(C)c(C)c1NS(=O)(=O)c1ccc(Cl)c(Cl)c1 | > 100000 | inactive | 344 | inactive | 
2 | CNC(=O)c1ccc(S(=O)(=O)Nc2ccc(NS(=O)(=O)c3ccc(F)cc3)cc2)cc1 | > 100000 | inactive | > 100000 | inactive | 
3 | O=S(=O)(Nc1cc(Br)c(NS(=O)(=O)c2ccccc2)cc1Br)c1ccccc1 | > 100000 | inactive | > 100000 | inactive | 
4 | Cc1c(C)c(NS(=O)(=O)c2ccc(F)cc2)c(C)c(C)c1NS(=O)(=O)c1ccc(F)cc1 | > 100000 | inactive | > 100000 | inactive | > 100000
5 | O=S(=O)(Nc1ccc(NS(=O)(=O)c2cc(F)c(F)c(F)c2)cc1)c1cc(F)c(F)c(F)c1 | > 100000 | inactive | 210 | inactive | 192
6 | O=S(=O)(Nc1ccc(NS(=O)(=O)c2ccc(F)c(F)c2)cc1)c1ccc(F)c(F)c1 | > 100000 | inactive | 160 | inactive | 
7 | Cc1ccc(S(=O)(=O)Nc2ccc(NS(=O)(=O)c3cc(F)ccc3F)cc2)cc1 | > 100000 | inactive | 467 | inactive | 
8 | O=S(=O)(Nc1ccc(NS(=O)(=O)c2cccc(Cl)c2Cl)cc1)c1cccc(Cl)c1Cl | > 100000 | inactive | 268 | inactive | 
9 | O=S(=O)(Nc1c(F)c(F)c(NS(=O)(=O)c2ccc(Cl)cc2)c(F)c1F)c1ccc(Cl)cc1 |  | inactive | 41.5 | inactive | 110
10 | O=S(=O)(Nc1ccc(NS(=O)(=O)c2cccc(F)c2)cc1)c1cccc(F)c1 | > 100000 | inactive | 248 | inactive | 152
11 | O=S(=O)(Nc1ccc2c(c1)Cc1cc(NS(=O)(=O)c3cccc(Br)c3)ccc1-2)c1cccc(Br)c1 | > 100000 | inactive | 21.2 | inactive | 39.7
12 | O=S(=O)(Nc1ccc(NS(=O)(=O)c2cc(Cl)c(Cl)cc2Cl)cc1)c1cc(Cl)c(Cl)cc1Cl | > 100000 | inactive | > 100000 | inactive | 
13 | O=S(=O)(Nc1ccc(NS(=O)(=O)c2ccc(Cl)cc2)cc1)c1ccc(F)cc1 | > 100000 | inactive | 200 | inactive | 
14 | O=S(=O)(Nc1ccc(NS(=O)(=O)c2ccc(Cl)c(Cl)c2)cc1)c1ccc(Cl)c(Cl)c1 | > 100000 | inactive | 91.5 | inactive | 
15 | O=S(=O)(Nc1ccc2c(c1)Cc1cc(NS(=O)(=O)c3cccc(Cl)c3)ccc1-2)c1cccc(Cl)c1 | > 100000 | inactive | 13.9 | inactive | 52.8
16 | O=S(=O)(Nc1ccc(NS(=O)(=O)c2cc(Cl)cc(Cl)c2)cc1)c1cc(Cl)cc(Cl)c1 | > 100000 | inactive | 385 | inactive | 
17 | Cc1ccc(C)c(S(=O)(=O)Nc2ccc(NS(=O)(=O)c3ccc(F)cc3)cc2)c1 | > 100000 | inactive | 240 | inactive | 
18 | Cc1ccc(S(=O)(=O)Nc2ccc(NS(=O)(=O)c3ccc(Cl)cc3)cc2)cc1 | > 100000 | inactive | 161 | inactive | 
19 | Cc1c(C)c(NS(=O)(=O)c2cccc(Cl)c2)c(C)c(C)c1NS(=O)(=O)c1cccc(Cl)c1 | > 100000 | inactive | 2060 | inactive | 
20 | O=C(O)c1ccc(S(=O)(=O)Nc2ccc(NS(=O)(=O)c3ccc(F)cc3)cc2)cc1 | > 100000 | inactive | > 100000 | inactive | 
21 | O=S(=O)(Nc1ccc(NS(=O)(=O)c2ccc(F)c(F)c2)cc1)c1ccccc1 | > 100000 | inactive | 488 | inactive | 
22 | O=S(=O)(Nc1cc(Cl)c(NS(=O)(=O)c2ccc(Cl)cc2)cc1Cl)c1ccc(Cl)cc1 | > 100000 | inactive | 455 | inactive | 

Row | SMILES | Ki (Liver carboxylesterase 1) [nM] | Activity [1] | Ki [2] [nM] | Activity [3] | Ki [4] [nM]
23 | CS(=O)(=O)Nc1ccc(SSc2ccc(NS(C)(=O)=O)cc2)cc1 |  | inactive | 767 | inactive | > 100000
24 | O=S(=O)(Nc1ccc(NS(=O)(=O)c2ccc(Cl)cc2)cc1)c1ccc(Cl)cc1 |  | inactive |  | inactive | 141
25 | COc1ccc(S(=O)(=O)Nc2ccc(NS(=O)(=O)c3ccc(F)cc3)cc2)cc1 | > 100000 | inactive | 568 | inactive | 
26 | O=S(=O)(Nc1ccc(NS(=O)(=O)c2ccccc2)c(Cl)c1)c1ccccc1 | > 100000 | inactive | 696 | inactive | 
27 | CCOc1ccc(NS(=O)(=O)c2ccc(Cl)cc2)cc1 |  | inactive | 1310 | inactive | 3220
28 | O=S(=O)(Nc1ccc(NS(=O)(=O)c2ccccc2F)cc1)c1ccccc1F | > 100000 | inactive | 1450 | inactive | 
29 | Cc1ccc(S(=O)(=O)Nc2ccc(NS(=O)(=O)c3ccc(F)cc3)cc2)cc1 | > 100000 | inactive | 281 | inactive | 
30 | O=S(=O)(Nc1ccc(Oc2ccccc2)cc1)c1ccc(Br)cc1 |  | inactive | 165 | inactive | > 100000
31 | Cc1ccc(S(=O)(=O)Nc2ccc(NS(=O)(=O)c3ccc(F)cc3F)cc2)cc1 | > 100000 | inactive | 385 | inactive | 
32 | Cc1c(C)c(NS(=O)(=O)c2cccc(Br)c2)c(C)c(C)c1NS(=O)(=O)c1cccc(Br)c1 | > 100000 | inactive | 1570 | inactive | 
33 | O=S(=O)(Nc1ccc(NS(=O)(=O)c2cc(Cl)ccc2Cl)cc1)c1cc(Cl)ccc1Cl | > 100000 | inactive | 119 | inactive | 
34 | O=S(=O)(Nc1ccc(NS(=O)(=O)c2cc(F)cc(F)c2)cc1)c1cc(F)cc(F)c1 | > 100000 | inactive | 246 | inactive | 
35 | O=S(=O)(Nc1c(F)c(F)c(NS(=O)(=O)c2ccc(F)cc2)c(F)c1F)c1ccc(F)cc1 | > 100000 | inactive | 314 | inactive | 
36 | Cc1cc(NS(=O)(=O)c2ccccc2)ccc1NS(=O)(=O)c1ccccc1 |  | inactive | 365 | inactive | 238
37 | O=S(=O)(Nc1ccc(NS(=O)(=O)c2ccc(Cl)cc2)c2ccccc12)c1ccc(Cl)cc1 |  | inactive | 194 | inactive | > 100000
38 | O=S(=O)(Nc1ccc(NS(=O)(=O)c2ccc3ccccc3c2)cc1)c1ccc2ccccc2c1 | > 100000 | inactive | 1580 | inactive | 
39 | Cc1ccc(C(=O)O)cc1S(=O)(=O)Nc1ccc(NS(=O)(=O)c2ccc(F)cc2)cc1 | > 100000 | inactive | 693 | inactive | 
40 | O=S(=O)(Nc1c(Cl)c(Cl)c(NS(=O)(=O)c2ccccc2)c(Cl)c1Cl)c1ccccc1 |  | inactive | 451 | inactive | > 100000
41 | Cc1c(C)c(NS(=O)(=O)c2ccc(Cl)cc2)c(C)c(C)c1NS(=O)(=O)c1ccc(Cl)cc1 | > 100000 | inactive | 2010 | inactive | 
42 | Cc1ccc(S(=O)(=O)Nc2ccc(NS(=O)(=O)c3ccc(F)c(F)c3)cc2)cc1 | > 100000 | inactive | 194 | inactive | 
43 | O=S(=O)(Nc1cc(Br)c(NS(=O)(=O)c2ccc(Cl)cc2)cc1Br)c1ccc(Cl)cc1 | > 100000 | inactive | > 100000 | inactive | 
